Key:
H108 fibroblasts = assay: Immunoblotting of total cell extracts; format: cell-based, human; conditions: H108 fibroblasts; 2.5 μM WX8 or 2 μM Adriamycin 24 h
Method in brief: (§1)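 Cells were cultured with 2.5 μM test compound for up to 96 h, and attached plus unattached cells were pooled. Whole-cell RIPA lysates were run on 4–12% Bis-Tris gels, transferred to nitrocellulose and blocked in 5% milk/TBS. Primary antibodies went on overnight at 4°C, followed by infrared secondary antibodies and imager quantitation. Each blot carried untreated U2OS as a shared standard, with Ponceau-S histones for normalization and lighter exposures for quantitation. Adriamycin for 24 h (NTERA-2 1 μM, H108 2 μM) served as a DNA-break control.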

NTERA-2 ECCs = assay: Immunoblotting of total cell extracts; format: cell-based, human; conditions: NTERA-2, 1 μM Adriamycin, 24 h
Method in brief: as §1

## COc1cccc2c1C(=O)c1c(O)c3c(c(O)c1C2=O)C[C@@](O)(C(=O)CO)C[C@@H]3O[C@H]1C[C@H](N)[C@H](O)[C@H](C)O1 [Adriamycin, doxorubicin]
H108 fibroblasts
  CASP3 cleavage: Neither WX8 nor Adriamycin induced cleavage
  PARP cleavage: Neither WX8 nor Adriamycin induced cleavage
NTERA-2 ECCs
  CASP3 cleaved: > 90%

Reference: article PMC8828683 (Stem Cell Reports, 2022)
